# Experimental data as given in ChEMBL document CHEMBL4024790 (J Med Chem, 2018).
# Legend:
# [1] = Plasma clearance in Wistar Han rat at 1 mg/kg, iv by LC-MS/MS analysis; assay type: ADME, organism-based
# Method in brief: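 Single iv dose to male Wistar-Han rats (1 mg/kg) or dogs (0.3 mg/kg), given as a solution in 20% (w/v) SBECD with HCl. Dose volume 1 mL/kg in rats and 0.4 mL/kg in dogs. Blood taken by carotid artery cannula from 2 min to 24 h into K2EDTA (rat) or K3EDTA (dog) tubes. Plasma analysed by LC-MS/MS with positive electrospray after acetonitrile precipitation with internal standard.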
# Cytochrome P450 2D6 = Cytochrome P450 2D6 (Homo sapiens, UniProt P10635); experiment: Time-dependant inhibition of recombinant human CYP2D6; assay type: ADME; conditions: recombinant enzyme
# [2] = Drug metabolism in human hepatocytes assessed as 1-(7-methyl-5-(1-methyl-5-(5-(trifluoromethyl)pyridin-2-yl)-1H-pyrazol-4-yl)imidazo[1,5-f][1,2,4]triazin-4-yl)azetidin-3-ol formation at 1 to 50 uM after 1 hr by LC-MS/MS analysis; assay type: ADME, cell-based, Hepatocyte
# Method in brief: (§1)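 Rat, dog or human liver microsomes or hepatocytes (P450 0.35–0.5 µM final) incubated with compound at 1, 10 or 50 µM in 100 mM phosphate buffer with 1 mM NADP regenerating system, 37°C for 1 h; quenched with 4 volumes acetonitrile, centrifuged, supernatant evaporated, reconstituted in 5% aqueous acetonitrile and analysed by reversed-phase LC.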
# Liver = experiment: Drug metabolism in rat liver microsomes assessed as 1-(7-methyl-5-(1-methyl-5-(5-(trifluoromethyl)pyridin-2-yl)-1H-pyrazol-4-yl)imidazo[1,5-f][1,2,4]triazin-4-yl)azetidin-3-ol formation at 1 to 50 uM after 1 hr by LC-MS/MS analysis; assay type: ADME, microsome; method in brief: as §1
# Sequence of Cytochrome P450 2D6 (P10635 whole entry): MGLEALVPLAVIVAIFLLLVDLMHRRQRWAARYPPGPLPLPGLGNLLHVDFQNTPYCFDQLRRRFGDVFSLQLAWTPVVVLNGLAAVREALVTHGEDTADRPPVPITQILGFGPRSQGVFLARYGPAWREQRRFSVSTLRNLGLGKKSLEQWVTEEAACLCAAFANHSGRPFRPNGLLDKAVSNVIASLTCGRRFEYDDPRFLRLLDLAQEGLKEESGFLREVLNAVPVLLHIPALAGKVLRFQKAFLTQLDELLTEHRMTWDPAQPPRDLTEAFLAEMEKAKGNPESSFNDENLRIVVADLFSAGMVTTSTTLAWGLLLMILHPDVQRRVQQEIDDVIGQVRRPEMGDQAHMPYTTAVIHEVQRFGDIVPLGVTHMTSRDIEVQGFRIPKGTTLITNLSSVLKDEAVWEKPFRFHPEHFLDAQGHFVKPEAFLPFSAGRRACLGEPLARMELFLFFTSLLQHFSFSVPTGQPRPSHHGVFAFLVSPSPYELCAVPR
smiles,measurement,setting,value
Cc1nc(-c2cnn(C)c2-c2ccc(C(F)(F)F)cn2)c2c(N3CCC3)ncnn12 [PF-05180999],clearance,[1],122 mL/min/kg
same,TDI,Cytochrome P450 2D6,Not Active
same,Drug metabolism,[2],Metabolite_Detected
same,Drug metabolism,Liver,Metabolite_Detected
